The text below walks through data of ChEMBL document CHEMBL1144484, “High selective leishmanicidal activity of 3-hydroxy-2-methylene-3-(4-bromophenyl)propanenitrile and analogous compounds” (Eur J Med Chem, 2007).

Series [1] deals with Peritoneal macrophage cell. As to the kind of experiment: Effect on nitric oxide production in mouse peritoneal macrophages at 50 uM after 48 hrs. The series is classed as functional. A digest of the protocol: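 Supernatants from mouse peritoneal macrophage cultures incubated 48 h with compound. Nitrite measured by a modified Griess method. IFN-gamma at 10 U/ml served as positive control. Triplicate means.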

For series [2], the system named is Leishmania amazonensis. Description: Antileishmanial activity against GFP tagged Leishmania amazonensis Josefa amastigote infected mouse peritoneal macrophages at 50 uM after 72 hrs. The series is classed as functional. A digest of the protocol:
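GFP L. amazonensis (Josefa)-infected mouse peritoneal macrophages (10⁶ cells, 5 × 10⁶ promastigotes, 4 h at 37 °C), washed, exposed to compound for 72 h in 1% DMSO. Monolayer fluorescence measured. Percent inhibition scaled between untreated infected cells and uninfected macrophages. Vehicle control was 1% DMSO. Triplicate means with SD.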

Series [3] is described as follows: Cytotoxicity against mouse peritoneal macrophages assessed as LDH release at 50 uM after 48 hrs. The series is classed as cell-based. Particulars: peritoneal macrophage cell. A digest of the protocol:
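Uninfected adherent mouse peritoneal macrophages exposed to compound for 48 h at 37 °C. LDH released into the medium measured with a commercial kit. 2% Triton X-100 set maximum release and 1% DMSO set minimum. Triplicate means with SD.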
On the technique in general: LDH leaks from cells whose membrane has failed.

Series [4] has as its system Leishmania amazonensis. As to the kind of experiment: Antileishmanial activity against GFP tagged Leishmania amazonensis Josefa promastigote at 50 uM. Type of series: functional. Put shortly: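 Triplicate wells of 10⁵ GFP-transfected promastigotes in DMEM with 5% serum and 1% DMSO, with compound, held 72 h at 27 °C. Fluorescence intensity read on a plate fluorometer. Results given as percent inhibition, mean of triplicates with SD.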

Series [5] deals with Leishmania amazonensis. As to the kind of experiment: Antiamastigote activity against GFP tagged […] amastigote infected mouse peritoneal macrophages. The series is classed as functional, organism-based. A digest of the protocol: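 Mouse peritoneal macrophages (10⁶) infected 4 h at 37 °C with 5 × 10⁶ GFP-expressing L. amazonensis (Josefa) promastigotes, washed, then cultured 72 h with compound in 1% DMSO. Monolayer fluorescence read as parasite growth. Uninfected macrophages set maximum inhibition and untreated infected cells set minimum. IC50 obtained by linear regression.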

As for `C=C(C(=O)OC)C(O)c1ccc(F)cc1` (stereo unspecified), the Activity in series [1] is -4.8 µM; in the series on Leishmania amazonensis [2], 33.6%; in series [3] it was 0%; with Leishmania amazonensis [4], 32.4%.

In the case of `C=C(C#N)C(O)c1cc(OC)ccc1OC` (stereo unspecified), the Activity in series [1] was -4.9 µM; with Leishmania amazonensis [2] it was 35.3%; in series [3] it was 0%; in the series with Leishmania amazonensis [4] it was 22.3%.

Regarding `C=C(C#N)C(O)c1ccc([N+](=O)[O-])cc1` (stereo unspecified), the Activity in series [1] came to 5 µM; in the series on Leishmania amazonensis [2], 93.9%; in series [3] it was 41.7%; in the series on Leishmania amazonensis [4] it was 47%.

For `C=C(C(=O)OC)C(O)c1ccc(C)cc1` (stereo unspecified), the Activity in series [1] was -3.7 µM; in the series with Leishmania amazonensis [2], 28.7%; in series [3], 0%; in the series with Leishmania amazonensis [4], 32.4%.

Turning to `C=C(C(=O)OC)C(O)c1cccnc1` (stereo unspecified), the Activity turned out to be 0.1 µM in series [1], 8.9% with Leishmania amazonensis [2], 13.2% in series [3] and 39.6% with Leishmania amazonensis [4].

As for `C=C(C#N)C(O)c1ccc(C(F)(F)F)cc1` (stereo unspecified), the Activity in series [1] was -4 µM; with Leishmania amazonensis [2], 86%; in series [3], 36.3%; in the series with Leishmania amazonensis [4], 62.8%.

As to `C=C(C(=O)OC)C(O)c1ccccc1` (stereo unspecified), the Activity in series [1] is -2.1 µM; in the series with Leishmania amazonensis [2], 14.4%; in series [3], 0%; in the series on Leishmania amazonensis [4] it was 37.6%.

Consider `C=C(C#N)C(O)c1ccc(Br)cc1` (stereo unspecified), for which the Activity in series [1] is 2.5 µM; in the series with Leishmania amazonensis [2] it was 84.3%; in series [3] it was 0%; in the series on Leishmania amazonensis [4], 17.5%. In addition, it took 12.5 µM to reach half-maximal inhibition in the series on Leishmania amazonensis [5] (IC50).

Turning to `C=C(C#N)C(O)c1ccc2ccccc2c1` (stereo unspecified), the Activity in series [1] was -7.1 µM; in the series with Leishmania amazonensis [2] it was 95.6%; in series [3] it was 26.6%; in the series on Leishmania amazonensis [4], 24%. Besides, the half-inhibitory concentration (IC50) with Leishmania amazonensis [5] worked out at 11.2 µM.

For `C=C(C(=O)OC)C(O)c1ccc([N+](=O)[O-])cc1` (stereo unspecified), the Activity was -3.7 µM in series [1], 80.6% in the series with Leishmania amazonensis [2], 41.6% in series [3] and 67.3% in the series on Leishmania amazonensis [4].

pentostam: the Activity in series [1] came to 0 µM; with Leishmania amazonensis [2] it was 35.3%; in the series on Leishmania amazonensis [4], 0%.

For `C=C(C#N)C(O)c1ccc2c(c1)OCO2` (stereo unspecified), the Activity in series [1] was -2.1 µM; in the series on Leishmania amazonensis [2], 9.1%; in series [3], 0%; with Leishmania amazonensis [4], 25.5%.

On to `C=C(C#N)C(O)c1ccc(O)c(OC)c1` (stereo unspecified), for which the Activity in series [1] was -2.3 µM; in the series with Leishmania amazonensis [2], 19.7%; in series [3], 0%; with Leishmania amazonensis [4], 6.6%.

Take `C=C(C#N)C(O)c1ccccc1OC` (stereo unspecified): the Activity in series [1] came to 0.4 µM; in the series with Leishmania amazonensis [2], 14.7%; in series [3], 6.1%; in the series on Leishmania amazonensis [4], 30%.

As to `C=C(C#N)C(OC(C)=O)c1ccc([N+](=O)[O-])cc1` (stereo unspecified), the Activity in series [1] was determined as 0 µM; in the series with Leishmania amazonensis [2], 21.5%; in series [3] it was 0%; with Leishmania amazonensis [4], 59.3%.

For `C=C(C#N)C(O)c1ccccc1` (stereo unspecified), the Activity was -1.6 µM in series [1], 48.1% in the series with Leishmania amazonensis [2], 0% in series [3] and 42.2% in the series with Leishmania amazonensis [4]. The compound further had a half-inhibitory concentration (IC50) in the series on Leishmania amazonensis [5] of 49.3 µM.

For the compound `C=C(C(=O)OC)C(O)c1ccc(C(F)(F)F)cc1` (stereo unspecified), the Activity in series [1] was -3.5 µM; in the series with Leishmania amazonensis [2], 89%; in series [3] it was 36.2%; in the series on Leishmania amazonensis [4], 67.6%. In addition, in the series on Leishmania amazonensis [5], it took 42.8 µM to reach half-maximal inhibition (IC50).

Usually IC50 stands for the concentration that gives 50% inhibition. The low end stands for greater potency in that assay, the high end for weaker potency in that assay.
